Test results from ChEMBL document CHEMBL4368886, “Design, synthesis, and biological activity of novel ammonium salts containing sterically hindered phenolic fragment and phosphoryl group” (Medchemcomm, 2018).
≈ marks a conversion by molar mass, not a printed value. Calls of active or inactive are those of the source. The rule behind the calls is not given here.

Experiments:
Bacillus cereus [1] = experiment: Bactericidal activity against Bacillus cereus ATCC 8035 measured after 4 hrs; assay type: functional
How it was run: (§1)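 Microbicidal (bactericidal/fungicidal) concentration, killing of microbial cells, determined per literature procedures; tests in duplicate, repeated twice.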

Bacillus cereus [2] = experiment: Antimicrobial activity against Bacillus cereus ATCC 8035 measured every 24 hrs for 5 days by two-fold serial dilution method; assay type: functional
Escherichia coli [3] = experiment: Bactericidal activity against Escherichia coli CDC F-50 measured after 4 hrs; assay type: functional; how it was run: as §1
Candida albicans [4] = experiment: Bactericidal activity against Candida albicans 855-653 measured after 4 hrs; assay type: functional; how it was run: as §1
Escherichia coli [5] = experiment: Antimicrobial activity against Escherichia coli CDC F-50 measured every 24 hrs for 5 days by two-fold serial dilution method; assay type: functional
Aspergillus niger [6] = experiment: Antimicrobial activity against Aspergillus niger BKMF-1119 measured after 14 days by two-fold serial dilution method; assay type: functional, organism-based
Pseudomonas aeruginosa [7] = experiment: Bactericidal activity against Pseudomonas aeruginosa ATCC 9027 measured after 4 hrs; assay type: functional; how it was run: as §1
Staphylococcus aureus [8] = experiment: Bactericidal activity against Staphylococcus aureus 209p measured after 4 hrs; assay type: functional; how it was run: as §1
Pseudomonas aeruginosa [9] = experiment: Antimicrobial activity against Pseudomonas aeruginosa ATCC 9027 measured every 24 hrs for 5 days by two-fold serial dilution method; assay type: functional
Staphylococcus aureus [10] = experiment: Antimicrobial activity against Staphylococcus aureus 209p measured every 24 hrs for 5 days by two-fold serial dilution method; assay type: functional
Candida albicans [11] = experiment: Antimicrobial activity against Candida albicans 855-653 measured after 14 days by two-fold serial dilution method; assay type: functional
[12] = tested on: Trichophyton mentagrophytes; experiment: Antimicrobial activity against Trichophyton mentagrophytes var. gypseum 1773 measured after 14 days by two-fold serial dilution method; assay type: functional
[13] = tested on: Trichophyton mentagrophytes var. granulosum; experiment: Bactericidal activity against Trichophyton mentagrophytes var. granulosum 1773 measured after 4 hrs; assay type: functional; how it was run: as §1
Aspergillus niger [14] = experiment: Bactericidal activity against Aspergillus niger BKMF-1119 measured after 4 hrs; assay type: functional, organism-based; how it was run: as §1

| Structure (SMILES) | MIC (Bacillus cereus [1]; ATCC 8035, 4 h) [µM] | MIC (Bacillus cereus [2]) | MIC (Escherichia coli [3]) | MIC (Candida albicans [4]; 855-653, 4 h) [µM] | MIC (Escherichia coli [5]) | MIC (Aspergillus niger [6]) | MIC (Pseudomonas aeruginosa [7]) | MIC (Staphylococcus aureus [8]) | MIC (Pseudomonas aeruginosa [9]) | MIC (Staphylococcus aureus [10]) | MIC (Candida albicans [11]; 855-653, 336 h) [µM] | MIC [12] | MIC [13] | MIC (Aspergillus niger [14]) | MIC (Candida albicans [4]) | MIC (Candida albicans [11]) | MIC (Escherichia coli [3]; CDC F-50, 4 h) [µM] | MIC (Pseudomonas aeruginosa [7]; ATCC 9027, 4 h) [µM] | MIC (Bacillus cereus [1]) |
| --- | --- | --- | --- | --- | --- | --- | --- | --- | --- | --- | --- | --- | --- | --- | --- | --- | --- | --- | --- |
| CCCCCCCC[N+](C)(C)CCNC(=O)CCc1cc(C(C)(C)C)c(O)c(C(C)(C)C)c1 | 58 | 58 µM | inactive | 29 | inactive | inactive | inactive | 29 µM | inactive | 29 µM | 29 | inactive | inactive | inactive |  |  |  |  |  |
| CCOP(=O)(OCC)C(NCC[N+](C)(C)CC)c1cc(C(C)(C)C)c(O)c(C(C)(C)C)c1 (stereo not drawn) | 56.8 | 56.8 µM | inactive |  | inactive | inactive | inactive | 56.8 µM | inactive | 56.8 µM |  | inactive | inactive | inactive | inactive | inactive |  |  |  |
| CCOP(=O)(OCC)C(NCC[N+](C)(C)Cc1ccccc1)c1cc(C(C)(C)C)c(O)c(C(C)(C)C)c1 (stereo not drawn) | 102 | 6.4 µM | inactive | 177 | inactive | inactive | inactive | 407 µM | inactive | 51 µM | 177 | inactive | inactive | inactive |  |  |  |  |  |
| CC[N+](C)(C)CCCNC(c1cc(C(C)(C)C)c(O)c(C(C)(C)C)c1)P(=O)(OC(C)C)OC(C)C (stereo not drawn) | 421 | 105 µM | inactive | 422 | inactive | inactive | inactive | 105 µM | inactive | 105 µM | 422 | inactive | inactive | inactive |  |  |  |  |  |
| CCCCCCCCCCCC[N+](C)(C)CCCNC(=O)CCc1cc(C(C)(C)C)c(O)c(C(C)(C)C)c1 | 206 | 206 µM | inactive |  | inactive | inactive | inactive | 102 µM | inactive | 102 µM |  | inactive | inactive | inactive | inactive | inactive |  |  |  |
| CCCCCCCCCCCC[N+](C)(C)CCNC(c1cc(C(C)(C)C)c(O)c(C(C)(C)C)c1)P(=O)(OCC)OCC (stereo not drawn) | 361 | 361 µM | inactive | 45.2 | inactive | inactive | inactive | 45.2 µM | inactive | 45.2 µM | 45.2 | inactive | inactive | inactive |  |  |  |  |  |
| CCCCCCCCCCCC[N+](C)(C)CCCNC(c1cc(C(C)(C)C)c(O)c(C(C)(C)C)c1)P(=O)(OCC)OCC (stereo not drawn) | 177 | 177 µM | inactive | 44.3 | inactive | inactive | inactive | 22 µM | inactive | 22 µM | 44.3 | inactive | inactive | inactive |  |  |  |  |  |
| CCCCCCCCCC[N+](C)(C)CCCNC(=O)CCc1cc(C(C)(C)C)c(O)c(C(C)(C)C)c1 | 107 | 6.7 µM |  | 0.9 | 26.8 µM | inactive |  | 3.3 µM | 26.8 µM | 1.5 µM | 0.9 | inactive | inactive | inactive |  |  | 53.6 | 26.8 |  |
| CCCCCCCCCC[N+](C)(C)CCNC(=O)CCc1cc(C(C)(C)C)c(O)c(C(C)(C)C)c1 | 55 | 6.8 µM |  | 6.9 | 27.4 µM | inactive |  | 1.6 µM | 27.4 µM | 1.6 µM | 3.3 | inactive | inactive | inactive |  |  | 55 | 55 |  |
| CCCCCCCCCCCC[N+](C)(C)CCNC(=O)CCc1cc(C(C)(C)C)c(O)c(C(C)(C)C)c1 | 419 | 419 µM | inactive | 419 | inactive | inactive | inactive | 52.4 µM | inactive | 52.4 µM | 419 | inactive | inactive | inactive |  |  |  |  |  |
| CC(C)OP(=O)(OC(C)C)C(NCC[N+](C)(C)Cc1ccccc1)c1cc(C(C)(C)C)c(O)c(C(C)(C)C)c1 (stereo not drawn) | 48.8 | 48.8 µM | inactive |  | inactive | inactive | inactive | 97.3 µM | inactive | 24.3 µM | 195 | inactive | inactive | inactive | inactive |  |  |  |  |
| CCCCCCCC[N+](C)(C)CCCNC(=O)CCc1cc(C(C)(C)C)c(O)c(C(C)(C)C)c1 | 28.1 | 28.1 µM | inactive | 56.3 | inactive | inactive | inactive | 28 µM | inactive | 28 µM | 28 | inactive | inactive | inactive |  |  |  |  |  |
| O=C(N[C@H](CO)[C@H](O)c1ccc([N+](=O)[O-])cc1)C(Cl)Cl [CHLORAMPHENICOL] |  | 193 µM (≈ 62.4 µg/mL) |  |  | 386 µM (≈ 125 µg/mL) |  |  |  |  | 193 µM (≈ 62.4 µg/mL) |  |  |  |  |  |  |  |  |  |
| CCCCCCCCCCCCCCCC[N+](C)(C)CCCNC(=O)CCc1cc(C(C)(C)C)c(O)c(C(C)(C)C)c1 | 375 | 375 µM | inactive | 375 | inactive | inactive | inactive | inactive | inactive | 47 µM | 187 | inactive | inactive | inactive |  |  |  |  |  |
| CCOP(=O)(OCC)C(NCCC[N+](C)(C)Cc1ccccc1)c1cc(C(C)(C)C)c(O)c(C(C)(C)C)c1 (stereo not drawn) | 24.8 | 24.8 µM | inactive | 199 | inactive | inactive | inactive | 199 µM | inactive | 99.5 µM | 199 | inactive | inactive | inactive |  |  |  |  |  |
| CC(C)OP(=O)(OC(C)C)C(NCCC[N+](C)(C)Cc1ccccc1)c1cc(C(C)(C)C)c(O)c(C(C)(C)C)c1 (stereo not drawn) | 95.3 | 95.3 µM | inactive |  | inactive | inactive | inactive | 95.3 µM | inactive | 95.3 µM |  | inactive | inactive | inactive | inactive | inactive |  |  |  |
| CC[N+](C)(C)CCCNC(=O)CCc1cc(C(C)(C)C)c(O)c(C(C)(C)C)c1 |  | inactive | inactive | 265 | inactive | inactive | inactive | inactive | inactive | inactive | 265 | inactive | inactive | inactive |  |  |  |  | inactive |
| CCCCCCCCCCCCCCCC[N+](C)(C)CCNC(=O)CCc1cc(C(C)(C)C)c(O)c(C(C)(C)C)c1 |  | 383 µM | inactive | 383 | inactive | inactive | inactive | inactive | inactive | 95.7 µM | 383 | inactive | inactive | inactive |  |  |  |  | inactive |
| CC[N+](C)(C)CCNC(=O)CCc1cc(C(C)(C)C)c(O)c(C(C)(C)C)c1 |  | inactive | inactive |  | inactive | inactive | inactive | inactive | inactive | inactive | 68.5 | inactive | inactive | inactive | inactive |  |  |  | inactive |
| CCn1cc(C(=O)O)c(=O)c2cc(F)c(N3CCNCC3)cc21 [NORFLOXACIN] | 50 (≈ 16 µg/mL) | 25 µM (≈ 7.98 µg/mL) |  |  | 4.7 µM (≈ 1.5 µg/mL) |  |  | 7.5 µM (≈ 2.4 µg/mL) | 9.4 µM (≈ 3 µg/mL) | 7.5 µM (≈ 2.4 µg/mL) |  |  |  |  |  |  | 4.7 (≈ 1.5 µg/mL) | 48.8 (≈ 15.6 µg/mL) |  |
